PMC5035150 (Journal of biological inorganic chemistry : JBIC : a …, 2015)
Like-named read-outs stand apart in the source and are kept apart here.

Columns and labels:
[1] = test system: phosphorylation of histone H2A.X in KB-3-1 cells; assay: H2AX immunohistochemical staining; type: cell-based, human; details: 24 h treatment
Outline: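 KB-3-1 cells (5 × 10^4 per chamber) grown 24 h, then exposed to Pt complexes (5–100 μM) for 24 h. Cells PBS-washed, fixed in 4% paraformaldehyde and blocked 1 h in PBS/5% normal horse serum/0.3% Triton X-100. Stained overnight at 4 °C with Alexa Fluor 647-conjugated anti-phospho-H2A.X (Ser139) rabbit mAb, counterstained with DAPI (2 μg/mL, 1 h), then imaged for γH2A.X foci by confocal microscopy.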

[2] = test system: KB-3-1 cells grown in Matrigel; assay: Cytotoxicity in three dimensional Matrigel culture, CellTiter-Glo; type: cell-based, human; details: KB-3-1, Matrigel
Outline: (§1)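 Wells coated with 5 mg/mL Matrigel and gelled 30 min at 37 °C. Cells (1000/well) seeded over it in 2.5 mg/mL Matrigel and grown 1 day (single cells) or 4 days (spheroids). Test compound added as 1:3 serial dilutions in DMEM. Viability by CellTiter-Glo with 60 min lysis, run in triplicate.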

[3] = test system: CP.5 cells grown in Matrigel; assay: as above; type: cell-based, human; details: for IC50: CP.5, Matrigel
Outline: as §1

[4] = test system: KB-3-1 human cervical carcinoma cell line; assay: Cytotoxicity, CellTiter-Glo, monolayer; type: cell-based
Outline: (§2)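 Monolayers in DMEM (4.5 g/L glucose, L-glutamine, penicillin/streptomycin, 10% FBS) at 37 °C, 5% CO2. […] Cells at 1000/well grown 24 h, then given test compound (from DMF, DMSO or 3 mM saline stock) as 1:3 serial dilutions in DMEM, DMF at most 0.25% final. After 72 h, CellTiter-Glo luminescence read, in triplicate.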

[5] = test system: cisplatin-resistant KB CP.5 cells; assay: Cytotoxicity, CellTiter-Glo, monolayer; type: cell-based, human
Outline: as §2

[6] = test system: cisplatin-resistant KB CP20 cells; assay: Cytotoxicity, CellTiter-Glo, monolayer; type: cell-based, human; details: for IC50: read-out: IC50 KB CP20, 72 h; for resistance of CP20 cells: relative to parent KB-3-1 cells, monolayer (Table 1 data)
Outline: as §2

[7] = pH 7.2
[8] = test system: cisplatin-resistant cell lines; details: cited from earlier work
[9] = test system: CP20 cells relative to KB-3-1 cells; assay: Cellular accumulation by flow cytometry; type: cell-based, human; details: 25 μM, 45 min, normalized to KB-3-1
Outline: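 Cells trypsinised (200,000 per tube), washed twice and resuspended in IMDM with 5% FBS containing fluorescent test compound (final 25 μM), then held 45 min at 37 °C. Cells rewashed, resuspended in PBS and kept on ice. FL-1 fluorescence read by flow cytometry (488 nm laser, 10,000 events per sample), normalised to parental KB-3-1 cells.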

[10] = Distribution coefficient; details: [octanol]:[phosphate-buffered saline, pH 7.2], fluorescence, mean ± SD
[11] = read-out: IC50 3D 1 Day, grown 1 day (single-cell suspension)
[12] = read-out: IC50 3D 4 Day, grown 4 days (spheroids)
[13] = read-out: IC50 2D, KB-3-1, 2D culture (Table 2)
[14] = read-out: IC50 KB 3-1, solvent DMF, 72 h
[15] = read-out: IC50 KB 3-1, solvent Saline, 72 h
[16] = read-out: IC50 2D, CP.5, 2D culture (Table 2)
[17] = read-out: IC50 KB CP.5, solvent DMF, 72 h
[18] = read-out: IC50 KB CP.5, solvent Saline, 72 h
[19] = relative to parent KB-3-1 cells, monolayer (Table 1 data)

| Compound | IC50 [2, 11] [µM] | IC50 [2, 12] [µM] | IC50 [3, 11] [µM] | IC50 [3, 12] [µM] | IC50 [4, 13] [µM] | IC50 [4, 14] [µM] | IC50 [4, 15] [µM] | IC50 [5, 16] [µM] | IC50 [5, 17] [µM] | IC50 [5, 18] [µM] | resistance of CP.5 cells [5, 19] [fold] | IC50 ([6]; solvent DMF) [µM] | IC50 ([6]; solvent Saline) [µM] | resistance of CP20 cells [6] [fold] | reduction in accumulation in cisplatin-resistant cells [8] | further results |
| --- | --- | --- | --- | --- | --- | --- | --- | --- | --- | --- | --- | --- | --- | --- | --- | --- |
| NCCN.[Cl][Pt][Cl] [[PtCl2(en)]] | 21.4 ± 1 | 150 | 298 ± 21.8 | > 500 | 4.1 ± 0.2 | 1 ± 0.6 | 2.7 ± 1.9 | 107 ± 10.9 | 150 ± 11.8 | 94.9 ± 8.3 | 40 | > 500 | > 100 | – | – | γH2A.X foci / DNA damage response ([1]; 25 μM): strong DNA damage response |
| CC1=CC(C)=[N+]2C1=Cc1ccc(CCC(=O)NCCNC(=O)C3C[NH][Pt]([Cl])([Cl])[NH]3)n1[B-]2(F)F (stereo not drawn) [BODIPY-prop-Pt, [(2,3-Diamino-N-(2-(3-(5,5-difluoro-7,9-dimethyl-5H-4λ^4,5λ^4-dipyrrolo[1,2-c:2′,1′-f][1,3,2]diazaborinin-3-yl)propanamido)ethyl)propanamide)dichloroplatinum (II)]] | – | – | – | – | – | 21.5 ± 5.8 | – | – | 44.6 ± 2.7 | – | 2 | 192 ± 50.3 | – | 10 | – | γH2A.X foci ([1]; 50 μM): did so at 50 μM; LogD [7]: 0.66 ± 0.011 |
| [Pt(O,O′-cdbca)(NH3)2] [[^14C]carboplatin] | – | – | – | – | – | – | – | – | – | – | – | – | – | – | 50–75% | – |
| N.N.[Cl][Pt][Cl] [Cisplatin, cis-[PtCl2(NH3)2]] | 4.5 ± 0.7 | 9.4 ± 0.7 | 22.9 ± 4.6 | 32.1 ± 6.9 | 2.5 ± 0.1 | 1.8 ± 0.1 | 2.5 ± 0.2 | 21 ± 2.8 | 23.9 ± 5.3 | 25.1 ± 3.4 | 10 | 125 ± 31.5 | > 100 | 60 | 50–75% | γH2A.X foci / DNA damage response ([1]; 5 μM): strong DNA damage response; resistance of CP.5 spheroids ([3]; 3D 4 day, relative to KB-3-1): 3.4 fold; resistance of CP.5 cells ([5]; 2D (Table 2 data), relative to KB-3-1): 8.4 fold |
| CC1=CC(C)=[N+]2C1=Cc1ccc(CCC(=O)NCCNC(=O)OC(C)(C)C)n1[B-]2(F)F [BODIPY-Boc, tert-Butyl (2-(3-(5,5-Difluoro-7,9-dimethyl-5H-4λ^4,5λ^4-dipyrrolo[1,2-c:2′,1′-f][1,3,2]diazaborinin-3-yl)propanamido)ethyl)carbamate] | – | – | – | – | – | 86.7 ± 0.8 | – | – | 86.9 ± 4.4 | – | – | 53.6 ± 2.9 | – | – | – | reduction of accumulation in CP20 cells versus parent KB-3-1 cells [9]: unaffected; LogD [10]: 2.15 ± 0.023 |
